High-throughput results (PubChem)
In the library only some 4.1% were active in any assay of this set; here they are far more common.
KCNK3 block – human KCNK3 channel inhibitors, primary screen, CHO cells, FluxOR thallium flux, B-score; Potassium channel subfamily K member 3 (Homo sapiens), O14649; FluxOR fluorescence; stronger effect = lower value; B-score at 10 µM; 0.84% of 340,000 active;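 active = B-score under library mean minus 4 SD, starting fluorescence ratio at most library mean plus 5 SD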;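 note: more negative B-score means stronger inhibition of thallium flux through KCNK3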
KCNQ1 act – potentiators or activators of KCNQ1 channel, primary screen, cell-based, thallium flux, high-throughput; CHO-K1 KCNQ1, thallium flux FluxOR fluorescence; stronger effect = higher value; B-score at 10 µM; 0.35% of 310,000 active;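 active = fluorescence ratio B-score, a plate-corrected score, at least three library SD, with initial intensity B-score within 5 SD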
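Test system: CHO-K1 cells stably expressing KCNQ1 / Medium: assay buffer / Also added: depolarizing K+/Tl+ stimulus, K2SO4 and Tl2SO4 each 12.5 mM in 5x stock / Incubation: 90 min dye loading and 20 min compound exposure, both at room temperature / Signal: thallium influx via FluxOR fluorescence, kinetic imaging / Evaluation: B score of baseline-normalized fluorescence ratio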
hERG protect – hERG rescue from dofetilide block, primary screen, cell-based, CHO-hERG, FluxOR thallium flux, dofetilide IC70; dofetilide IC70 present; activation (rescue from dofetilide block), less the hit threshold, % at 10 µM; 0.51% of 310,000 active; AID 1511, 2009;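 active = activation above the mean of controls blocked by dofetilide plus 5 SD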;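 note: thallium influx through hERG after potassium depolarization seen as dye fluorescence rise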
KCC2 mod – KCC2 cotransporter modulators, thallium flux, primary screen, cell-based, HEK293 KCC2, FluoZin-2 fluorescence, MLSMR | KCC2 cells, thallium flux FluoZin-2 fluorescence | B-score of Tl+ flux slope (higher = more flux/activation; lower = inhibition) at 10 µM | 2.2% of 190,000 active | AID 1456, 2008;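 active = thallium flux slope and its plate-corrected score both differing from the plate sample mean at a set confidence after two filtering rounds, in either direction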;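 note: slope of fluorescence scaled to starting intensity during 10 to 20 s after thallium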
KCNK9 block – KCNK9 potassium channel inhibitors, primary screen, HEK293 cells, thallium flux | B-score at 10 µM | FluxOR thallium flux fluorescence; stronger effect = lower value | AID 488922, 2010 | 1.2% of 310,000 active | Potassium channel subfamily K member 9 (Homo sapiens), Q9NPC2;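 active = ratio B-score over 3 SD below the library mean, with starting fluorescence within 5 SD of its mean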;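 note: negative B-score means less thallium flux so channel inhibition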
Target sequence (Q9NPC2 whole entry, looked up): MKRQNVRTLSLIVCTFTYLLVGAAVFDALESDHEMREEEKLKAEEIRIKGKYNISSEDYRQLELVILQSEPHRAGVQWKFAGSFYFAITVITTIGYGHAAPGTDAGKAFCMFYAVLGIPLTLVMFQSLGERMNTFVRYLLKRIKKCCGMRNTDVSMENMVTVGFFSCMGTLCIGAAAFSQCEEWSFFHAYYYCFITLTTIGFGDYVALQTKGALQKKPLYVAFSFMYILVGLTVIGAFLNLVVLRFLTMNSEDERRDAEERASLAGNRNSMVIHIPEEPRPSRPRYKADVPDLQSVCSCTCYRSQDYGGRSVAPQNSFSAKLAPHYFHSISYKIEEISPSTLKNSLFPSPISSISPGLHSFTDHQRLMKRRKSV
KCNQ1 block – inhibitors of human KCNQ1 channel, primary screen, cell-based, thallium flux, high-throughput; CHO-K1 KCNQ1, FluxOR thallium flux fluorescence; stronger effect = higher value; B-score at 10 µM; 1.3% of 310,000 active; AID 2642, 2010;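 active = compounds whose thallium flux B-score, printed positive for inhibition, exceeds three library SD while starting fluorescence stays within three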;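 note: channel opened by potassium depolarization with thallium stimulus after 20 min compound exposure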
KCNK9 inh conf – KCNK9 potassium channel inhibitors, confirmation, HEK293 cells, thallium flux, duplicate. shares compounds with KCNK9 block. FluxOR thallium flux fluorescence. inhibition, % at 10 µM. 43% of 4,900 active;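 active = thallium signal inhibited by more than 5 SD of the compound-free buffer control wells, on both duplicate plates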
Kir21 sel – mouse Kir2.1 channel inhibition, confirmation, selectivity assay for KCNK9 modulator project, cell-based, HEK293, thallium flux | shares compounds with KCNK9 block | Kir2.1 cells, FluxOR thallium flux fluorescence | inhibition, % at 10 µM | 4% of 4,900 active | AID 492993, 2010;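 active = thallium signal drop more than 5 SD beyond the mean of the no-compound control wells, seen in both duplicate plates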;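 note: signal is fluorescence rise after thallium addition divided by baseline fluorescence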
HEK293 Tl ctr – thallium flux in non-induced HEK293 cells, confirmation, counter-screen for KCNK9 inhibitor project, cell-based, second counter screen, non-induced KCNK9-HEK293; shares compounds with KCNK9 block; FluxOR thallium flux; inhibition, % at 10 µM; 40% of 4,900 active; AID 492997, 2010;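 active = thallium signal drop beyond 5 SD of the untreated control mean, on both duplicate plates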
Hits are given with their value; i = inactive; nt = not tested or not shown.

SMILES	KCNK3 block	KCNQ1 act	hERG protect	KCC2 mod	KCNK9 block	KCNQ1 block	KCNK9 inh conf	Kir21 sel	HEK293 Tl ctr
COC(=O)c1cc(NC(=O)c2cccc(C(F)(F)F)c2)c(=O)oc1C	i	i	i	i	i	i	nt	nt	nt
NC(=O)C1CCCN1Cc1ccc2c(c1)OCO2 (stereo not drawn)	i	nt	nt	nt	nt	nt	nt	nt	nt
COc1ccccc1OCCCOc1ccc(C)cc1Br	i	i	i	i	i	i	nt	nt	nt
COc1cc(CN(C)Cc2cccc3ccccc23)cc([N+](=O)[O-])c1O	i	i	i	nt	i	i	nt	nt	nt
COc1ccccc1/C=C/CN1CCN(c2ccccc2)CC1	i	i	i	i	i	i	i	i	i
COc1cc(OC)cc(-c2cc3nc4c(c(N5CCN(c6ncccn6)CC5)n3n2)CCCC4)c1	-10	i	i	i	-8.3	i	31%	i	34%
CC(C)C(NC(=O)c1ccc2c(c1)OCO2)C(=O)N/N=C/c1cccs1 (stereo not drawn)	i	i	i	i	i	i	nt	nt	nt
COc1ccc(CNC(=O)C2CCN(C(=O)c3cccc(Cl)c3)CC2)cc1	i	i	i	nt	i	i	nt	nt	nt
Cc1c(Cl)cccc1NC(=O)N1CCCN(c2nc(-c3ccccc3)ns2)CC1	i	i	i	nt	i	i	nt	nt	nt
COc1cc(NS(=O)(=O)c2ccc(NC(=O)c3cccs3)cc2)nc(OC)n1	i	i	i	nt	i	i	nt	nt	nt
CC1CCCN(C(=O)c2cccc(S(=O)(=O)N3CCCc4ccccc43)c2)C1 (stereo not drawn)	i	i	i	nt	i	i	nt	nt	nt
O=C1CCN(CCc2ccccc2)CCN1CCSc1ccc(Br)cc1	i	i	i	i	i	i	i	i	i
CCC1C(=NO)C(CC)C(c2ccccc2)NC1c1ccccc1 (stereo not drawn)	i	i	i	nt	i	i	i	i	i
O=C(Nc1cccc(Cl)c1N1CCCC1)c1ccc(Br)o1	i	i	i	nt	-9.3	i	28%	i	32%
CCOc1ccc(-c2nc(CSCC(=O)NC3CCCc4ccccc43)c(C)o2)cc1 (stereo not drawn)	i	i	i	i	-8.3	6	44%	i	42%
CCOC(=O)c1c(C)[nH]c(C(=O)Cn2c(=O)c3c(ncn3CC)n(Cc3ccccc3)c2=O)c1C	i	i	i	i	i	i	i	i	i
O=[N+]([O-])c1ccc(C2CCCC/C2=N/OCc2ccc(F)cc2)c([N+](=O)[O-])c1 (stereo not drawn)	i	i	i	i	-8.2	i	76%	i	32%
O=C(N/N=C/c1cc(Cl)cc([N+](=O)[O-])c1O)c1cc(-c2ccccn2)nc2ccccc12	i	i	i	i	i	i	i	i	28.0%
N#Cc1ccccc1OCc1nnc(-c2ccccc2Br)o1	i	i	i	nt	i	i	nt	nt	nt
COc1ccc(CN(CCC(c2ccco2)C(C)C)C(C)=O)cc1OC (stereo not drawn)	i	i	i	i	i	i	nt	nt	nt
COc1ccc(-c2nn(-c3ccccc3)cc2CNC(=O)c2cccc([N+](=O)[O-])c2)cc1	i	i	i	i	-11	i	52%	i	30%
Cc1cc(OCC(=O)N(C(C)C)C(C)C)ccc1Cl	i	i	5.0	i	i	i	i	i	i
O=C(N/N=C/c1nn(-c2ccccc2)cc1-c1ccc(Cl)cc1)c1ccncc1	nt	i	i	i	i	i	nt	nt	nt
COc1ccc(NS(=O)(=O)c2cc(C)ccc2C)cc1	i	i	i	i	i	i	nt	nt	nt
Cc1ccc(NS(=O)(=O)c2cc(C(=O)N3CCc4ccccc4C3)ccc2Cl)cc1	i	i	i	i	-12	i	i	i	26%
SMILES	KCNK3 block	KCNQ1 act	hERG protect	KCC2 mod	KCNK9 block	KCNQ1 block	KCNK9 inh conf	Kir21 sel	HEK293 Tl ctr
CCOc1ccc(C(C)C)cc1S(=O)(=O)n1ccnc1C	i	i	i	i	i	i	nt	nt	nt
CC(C)OC(=O)NCCOC(=O)Nc1cccc(Cl)c1	i	i	i	i	i	i	nt	nt	nt
CSc1nc2ccc3nc(NC(=O)C4COc5ccccc5O4)sc3c2s1 (stereo not drawn)	i	i	i	i	i	i	nt	nt	nt
COc1cccc(C(=O)OC(C)CN2CCCC2)c1 (stereo not drawn)	i	i	i	i	i	i	nt	nt	nt
CC(C)N1CCN(Cc2ccc(C#CC(C)(C)O)s2)CC1CCO (stereo not drawn)	i	i	i	i	i	i	nt	nt	nt
CN1CCN(CCn2c(=S)[nH]c3ccccc3c2=O)CC1	i	i	i	nt	i	i	nt	nt	nt
Cc1cc2n(n1)C(c1ccc3c(c1)OCO3)Nc1ccccc1-2 (stereo not drawn)	i	i	i	i	i	i	nt	nt	nt
COc1ccc(C(=O)/C=C(\C)NCc2ccc3c(c2)OCO3)cc1	i	i	i	i	i	i	i	i	i
Cc1nc(SCc2ccc(C(=O)O)cc2)c2c(C)c(C)sc2n1	i	i	i	i	i	i	i	i	i
O=C(Nc1ccccc1Cc1ccccc1)c1oc2ccccc2c1COc1ccccc1	i	i	i	i	-8.74	i	51.0%	i	31.0%
CC1(C)C2([N+](=O)[O-])CN3CC1([N+](=O)[O-])CN(C2)C3c1ccc(O)c(O)c1 (stereo not drawn)	i	i	i	i	i	i	nt	nt	nt
O=C(O)c1cccc(NC(=O)c2ccccc2NC(=O)c2cccc([N+](=O)[O-])c2)c1	i	i	i	nt	i	i	nt	nt	nt
O=C(CSc1nncs1)Nc1cc(S(=O)(=O)N2CCOCC2)ccc1N1CCCC1	i	nt	nt	nt	nt	nt	nt	nt	nt
CCN(c1ccccc1)S(=O)(=O)c1cc(C(=O)NCC(c2ccc(OC)cc2)N(C)C)ccc1C (stereo not drawn)	i	nt	nt	nt	nt	nt	nt	nt	nt
COc1ccc(CNc2nc(NCc3ccc(OC)cc3)n(C(C)=O)n2)cc1	i	i	i	nt	i	i	nt	nt	nt
CCOC(=O)/C(=N\Nc1cccc(C(F)(F)F)c1)N(CCOC)CCOC	i	i	i	i	-8.3	i	44%	i	34%
O=C(C1CCCO1)N1CCN(C(=S)Nc2ccc(Cl)cc2Cl)CC1 (stereo not drawn)	i	i	i	i	i	i	nt	nt	nt
COc1ccc(-n2c(SCC(=O)Nc3ccc(C)cc3)nc(O)c(Cc3ccccc3)c2=O)cc1	i	i	i	nt	i	i	nt	nt	nt
